Article PMC9720105 (Redox Biology, 2022)
One block for each compound: values may come before it.

Legend:
[1] = test system: NQO1, TALDO1, and GCLM mRNA in BEAS-2B cells; assay: Quantitative RT-PCR of antioxidant genes in BEAS-2B cells; format: cell-based, human; settings: 0.13 μM, 48 h
Outline: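 BEAS-2B cells were treated with 0.13 μM test compound for 48 h. RNA was extracted, reverse transcribed (SuperScript IV) and quantified by SYBR Green qPCR. Expression was normalized to 18S by the delta-delta-Ct method. Three independent experiments, each in technical triplicate; mean and S.D.; unpaired t-test.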

BEAS-2B cells proteome = assay: Label-free quantitative MS proteomics in BEAS-2B cells; format: cell-based, human; settings: 0.13 μM, 48 h, vs DMSO
Outline: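 BEAS-2B cells received DMSO or 0.13 μM test compound for 48 h, then were lysed in 5% SDS/50 mM TEAB. 20 μg protein was processed on S-traps (chloroacetamide alkylation), digested with trypsin/Lys-C and cleaned on SDB stage tips. About 100 ng peptide ran on a 48 min C18 gradient, timsTOF DIA-PASEF. Library-free search against human UniProt, 1% precursor FDR, MaxLFQ quantitation. Hits: >1.5-fold versus DMSO, adjusted P <0.01.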

[2] = test system: HepG2 ARE-luciferase reporter cells; assay: ARE-luciferase activity assay; format: cell-based; settings: 48 h, 14: maximum at 1 μM
BEAS-2B cells = assay: Flow cytometric detection of cell viability after tBHP; format: cell-based, human; settings: 50 μM tBHP
Outline: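 BEAS-2B cells (LHC-9 with pen/strep) were seeded at 1.2 × 10⁴ cells/well overnight, pre-treated with test compound for 24 h, then given 50 μM tBHP for 24 h. Harvested cells were stained with 1 μg/mL propidium iodide. Gating used FSC-A/SSC-A to exclude debris and FSC-H/FSC-A to exclude doublets. Viability was % PI-negative cells. Three independent assays, single points each; mean and S.D.; unpaired t-test.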

KEAP1 in HEK293T cells = KEAP1 in HEK293T cells (Homo sapiens, UniProt Q14145); assay: KEAP1 degradation in HEK293T cells; format: cell-based
KEAP1 in HEK293T cells, sequence (Q14145 whole entry): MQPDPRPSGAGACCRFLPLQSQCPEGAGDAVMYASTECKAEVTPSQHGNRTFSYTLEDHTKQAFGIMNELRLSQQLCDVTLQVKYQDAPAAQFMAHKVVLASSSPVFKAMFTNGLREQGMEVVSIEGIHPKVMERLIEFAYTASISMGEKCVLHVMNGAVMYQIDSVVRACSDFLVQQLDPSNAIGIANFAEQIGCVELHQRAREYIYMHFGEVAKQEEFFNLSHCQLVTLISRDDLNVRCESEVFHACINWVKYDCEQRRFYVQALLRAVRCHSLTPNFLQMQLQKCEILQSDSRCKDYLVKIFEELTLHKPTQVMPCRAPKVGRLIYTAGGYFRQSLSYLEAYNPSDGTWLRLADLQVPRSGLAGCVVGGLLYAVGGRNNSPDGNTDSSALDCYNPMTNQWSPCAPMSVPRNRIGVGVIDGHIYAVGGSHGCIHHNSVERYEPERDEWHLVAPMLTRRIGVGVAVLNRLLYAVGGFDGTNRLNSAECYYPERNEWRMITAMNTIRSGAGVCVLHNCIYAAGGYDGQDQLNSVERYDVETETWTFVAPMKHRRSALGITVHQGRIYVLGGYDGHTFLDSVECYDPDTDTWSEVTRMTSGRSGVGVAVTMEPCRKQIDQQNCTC

CRBN = CRBN (Homo sapiens, UniProt Q96SW2); assay: CRBN levels by immunoblotting; format: cell-based; settings: HEK293T, HCA7, BEAS-2B, and A549 cells, 48 h
CRBN, sequence (Q96SW2 whole entry): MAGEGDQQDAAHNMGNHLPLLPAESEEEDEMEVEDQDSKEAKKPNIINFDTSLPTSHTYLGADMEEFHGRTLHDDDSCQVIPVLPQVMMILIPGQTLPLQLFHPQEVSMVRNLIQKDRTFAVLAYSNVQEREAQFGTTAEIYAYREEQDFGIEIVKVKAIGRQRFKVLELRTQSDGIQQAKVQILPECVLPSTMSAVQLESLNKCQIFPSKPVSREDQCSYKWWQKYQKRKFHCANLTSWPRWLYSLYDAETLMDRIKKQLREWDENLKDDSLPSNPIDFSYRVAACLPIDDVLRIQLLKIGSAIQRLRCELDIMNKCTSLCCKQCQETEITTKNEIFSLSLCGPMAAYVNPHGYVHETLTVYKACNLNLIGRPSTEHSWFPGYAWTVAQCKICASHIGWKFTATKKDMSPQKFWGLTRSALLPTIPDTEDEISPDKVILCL
Outline: (§1)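 HEK293T, HCA7 and A549 cells were grown in DMEM with 10% FBS and pen/strep; BEAS-2B in LHC-9 with pen/strep; all at 37 °C, 10% CO₂. Cells were exposed to test compound for 48 h, lysed, run on 4–12% SDS-PAGE and transferred to nitrocellulose. Blocking was 5% skim milk for 1 h at RT. Probes were anti-KEAP1, CRBN, NQO1 or HO-1, with HRP anti-β-actin loading control and HRP secondaries. Blots represent 3 independent experiments.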

[3] = molecular target: KEAP1 (G333C mutation in the KEAP1-Kelch domain) in A549 cells (Homo sapiens, UniProt Q14145, G333C); assay: KEAP1 degradation in A549 cells; format: cell-based; settings: 48 h
KEAP1 (G333C mutation in the KEAP1-Kelch domain) in A549 cells, sequence (Q14145 whole entry G333C, the tested form may be a part): as the sequence (Q14145 whole entry) above, with G333C counted along it
Outline: as §1

[4] = molecular target: recombinant KEAP1-Kelch domain (Homo sapiens, UniProt Q14145); assay: biochemical; format: binding
recombinant KEAP1-Kelch domain, sequence (Q14145 312-624): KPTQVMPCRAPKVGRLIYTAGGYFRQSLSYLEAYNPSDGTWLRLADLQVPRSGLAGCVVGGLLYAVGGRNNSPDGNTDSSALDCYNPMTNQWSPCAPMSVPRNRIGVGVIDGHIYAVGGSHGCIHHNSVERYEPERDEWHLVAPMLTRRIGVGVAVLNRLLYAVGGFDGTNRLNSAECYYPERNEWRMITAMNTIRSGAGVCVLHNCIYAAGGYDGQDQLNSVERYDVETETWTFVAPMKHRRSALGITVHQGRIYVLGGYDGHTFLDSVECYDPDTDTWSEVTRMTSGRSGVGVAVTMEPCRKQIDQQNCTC

[5] = test system: NRF2 downstream targets, NQO1 and HO-1; assay: NQO1 and HO-1 protein levels in HEK293T and HCA7 cell lines; format: cell-based; settings: 48 h
Outline: as §1

KEAP1 in HCA7 cells = KEAP1 in HCA7 cells (Homo sapiens, UniProt Q14145); assay: KEAP1 degradation in HCA7 cells; format: cell-based; settings: 48 h
KEAP1 in HCA7 cells, sequence (Q14145 whole entry): as the sequence (Q14145 whole entry) above
Outline: as §1

[6] = test system: NQO1 and GCLM in BEAS-2B cells; assay: NQO1 and GCLM protein expression in BEAS-2B cells; format: cell-based, human; settings: 48 h, all tested concentrations
KEAP1 in BEAS-2B cells = KEAP1 in BEAS-2B cells (Homo sapiens, UniProt Q14145); assay: KEAP1 degradation in BEAS-2B cells; format: cell-based
KEAP1 in BEAS-2B cells, sequence (Q14145 whole entry): as above

SMILES: COc1cc(C(CC(=O)O)c2ccc(C)c(CN3C[C@@H](C)Oc4ccccc4S3(=O)=O)c2)cc2nnn(C)c12 (stereo partly drawn) [Compound 2, 3-(7-Methoxy-1-methyl-1H-benzo[d][1,2,3]triazol-5-yl)-3-(4-methyl-3-(((R)-4-methyl-1,1-dioxido-3,4-dihydro-2H-benzo[b][1,4,5]oxathiazepin-2-yl)methyl)phenyl)propanoic acid]
mRNA induction of GCLM [1]: 2 fold
mRNA induction of NQO1 [1]: 4 fold
mRNA induction of TALDO1 [1]: 2 fold
ABHD4 abundance (proteomics) (BEAS-2B cells proteome): not upregulated
abundance of KEAP1 (proteomics) (BEAS-2B cells proteome): did not affect KEAP1 expression
induction of luciferase signal compared to the DMSO control group [2]: 5- to 6 fold
rescue of cell viability from tBHP, comparison of 14 and 2 (BEAS-2B cells; between 500 and 16 nM): equal potent

KEAP1 degradation / expression (KEAP1 in HEK293T cells; HEK293T cells, 48 h): robust degradation of KEAP1
hook effect observed at concentrations higher than (KEAP1 in HEK293T cells; HEK293T cells, dose titration 0.01–8 μM, 24 h): higher than 1 μM
Dmax at 1 µM (KEAP1 in HEK293T cells; HEK-293T, read-out: maximum degradation (Dmax)): 94%
CRBN levels (CRBN): no change in CRBN levels
KEAP1 degradation [3]: did not degrade KEAP1
IC50 [4]: 46 nM
KEAP1 degradation / expression (KEAP1 in HCA7 cells): robust degradation of KEAP1
Dmax at 0.0625 µM (KEAP1 in BEAS-2B cells): 90%
SMILES: Cc1ccc(C(CC(=O)O)c2cc(OCCCCCCCNc3cccc4c3C(=O)N(C3CCC(=O)NC3=O)C4=O)c3c(c2)nnn3C)cc1CN1C[C@@H](C)Oc2ccccc2S1(=O)=O (stereo partly drawn) [Compound 14, 3-(7-((7-((2-(2,6-Dioxopiperidin-3-yl)-1,3-dioxoisoindolin-4-yl)amino)heptyl)oxy)-1-methyl-1H-benzo[d][1,2,3]triazol-5-yl)-3-(4-methyl-3-(((R)-4-methyl-1,1-dioxido-3,4-dihydro-2H-benzo[b][1,4,5]oxathiazepin-2-yl)methyl)phenyl)propanoic acid]
mRNA induction of GCLM [1]: 2 fold
mRNA induction of NQO1 [1]: 4 fold
mRNA induction of TALDO1 [1]: 2 fold
ABHD4 abundance (proteomics) (BEAS-2B cells proteome): significantly upregulated
ZFP91 abundance (proteomics) (BEAS-2B cells proteome): Off-target degradation of ZFP91
abundance of KEAP1 (proteomics) (BEAS-2B cells proteome): significantly reduced the abundance of KEAP1
abundance of other Kelch domain proteins KBTBD4, KLHDC2, and KLHL11 (proteomics) (BEAS-2B cells proteome): not impacted
induction of luciferase signal compared to the DMSO control group [2]: 3.5 fold
KEAP1 degradation at longer time points (KEAP1 in HEK293T cells; HEK293T cells, 48 h and 72 h, comparison of 8 and 14): degraded KEAP1 more efficiently at 48 and 72 h compared to 8
rescue of cell viability from tBHP, comparison of 14 and 2 (BEAS-2B cells; between 500 and 16 nM): equal potent
rescue of cell viability from tBHP, comparison of 14 and 2 (BEAS-2B cells; concentrations lower than 16 nM): less effective
HO-1 protein expression [5]: upregulated
NQO1 protein expression [5]: upregulated
increased expression of NQO1 and GCLM, compared with KEAP1 inhibitor 2 [6]: equipotent
